Entries after “also recorded” stand apart in the source; their conditions may differ. Like-named read-outs stand apart in the source and are kept apart here. Ends that are not written are not given here.
How the values were obtained:
cardiac RyR2 [1] = molecular target: T1, cardiac RyR2 (Canis lupus familiaris, UniProt A0A8I3MT21); format: biochemical, dog
RyR2 with IpTxA = test: Interaction of peptides with IpTxA-modified RyR2 in planar lipid bilayers; format: biochemical, dog; details: for apparent dissociation constant from RyR2 (1/dwell time): 500 µM KIFMK
Outline: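 Dog cardiac RyR2 was recorded in planar bilayers with HEPES-Ca2+ trans and HEPES-Tris cis at pH 7.4, Ca2+/caffeine-activated, with cytosolic IpTxA at 50 nM and Vm +10 mV. Peptide was then added cis. Block events (dwell time, number, P_block = fraction of time at baseline) were scored frame-by-frame on 4-min records, separately during full openings and during IpTxA-induced substates. Means ± S.E.M.; paired t-test.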

ryanodine-modified RyR2 = ryanodine-modified RyR2 (Canis lupus familiaris, UniProt A0A8I3MT21); test: Peptide/IpTxA action on ryanodine-modified RyR2 in planar lipid bilayers; format: biochemical, dog
ryanodine-modified RyR2, sequence (A0A8I3MT21 1-4967): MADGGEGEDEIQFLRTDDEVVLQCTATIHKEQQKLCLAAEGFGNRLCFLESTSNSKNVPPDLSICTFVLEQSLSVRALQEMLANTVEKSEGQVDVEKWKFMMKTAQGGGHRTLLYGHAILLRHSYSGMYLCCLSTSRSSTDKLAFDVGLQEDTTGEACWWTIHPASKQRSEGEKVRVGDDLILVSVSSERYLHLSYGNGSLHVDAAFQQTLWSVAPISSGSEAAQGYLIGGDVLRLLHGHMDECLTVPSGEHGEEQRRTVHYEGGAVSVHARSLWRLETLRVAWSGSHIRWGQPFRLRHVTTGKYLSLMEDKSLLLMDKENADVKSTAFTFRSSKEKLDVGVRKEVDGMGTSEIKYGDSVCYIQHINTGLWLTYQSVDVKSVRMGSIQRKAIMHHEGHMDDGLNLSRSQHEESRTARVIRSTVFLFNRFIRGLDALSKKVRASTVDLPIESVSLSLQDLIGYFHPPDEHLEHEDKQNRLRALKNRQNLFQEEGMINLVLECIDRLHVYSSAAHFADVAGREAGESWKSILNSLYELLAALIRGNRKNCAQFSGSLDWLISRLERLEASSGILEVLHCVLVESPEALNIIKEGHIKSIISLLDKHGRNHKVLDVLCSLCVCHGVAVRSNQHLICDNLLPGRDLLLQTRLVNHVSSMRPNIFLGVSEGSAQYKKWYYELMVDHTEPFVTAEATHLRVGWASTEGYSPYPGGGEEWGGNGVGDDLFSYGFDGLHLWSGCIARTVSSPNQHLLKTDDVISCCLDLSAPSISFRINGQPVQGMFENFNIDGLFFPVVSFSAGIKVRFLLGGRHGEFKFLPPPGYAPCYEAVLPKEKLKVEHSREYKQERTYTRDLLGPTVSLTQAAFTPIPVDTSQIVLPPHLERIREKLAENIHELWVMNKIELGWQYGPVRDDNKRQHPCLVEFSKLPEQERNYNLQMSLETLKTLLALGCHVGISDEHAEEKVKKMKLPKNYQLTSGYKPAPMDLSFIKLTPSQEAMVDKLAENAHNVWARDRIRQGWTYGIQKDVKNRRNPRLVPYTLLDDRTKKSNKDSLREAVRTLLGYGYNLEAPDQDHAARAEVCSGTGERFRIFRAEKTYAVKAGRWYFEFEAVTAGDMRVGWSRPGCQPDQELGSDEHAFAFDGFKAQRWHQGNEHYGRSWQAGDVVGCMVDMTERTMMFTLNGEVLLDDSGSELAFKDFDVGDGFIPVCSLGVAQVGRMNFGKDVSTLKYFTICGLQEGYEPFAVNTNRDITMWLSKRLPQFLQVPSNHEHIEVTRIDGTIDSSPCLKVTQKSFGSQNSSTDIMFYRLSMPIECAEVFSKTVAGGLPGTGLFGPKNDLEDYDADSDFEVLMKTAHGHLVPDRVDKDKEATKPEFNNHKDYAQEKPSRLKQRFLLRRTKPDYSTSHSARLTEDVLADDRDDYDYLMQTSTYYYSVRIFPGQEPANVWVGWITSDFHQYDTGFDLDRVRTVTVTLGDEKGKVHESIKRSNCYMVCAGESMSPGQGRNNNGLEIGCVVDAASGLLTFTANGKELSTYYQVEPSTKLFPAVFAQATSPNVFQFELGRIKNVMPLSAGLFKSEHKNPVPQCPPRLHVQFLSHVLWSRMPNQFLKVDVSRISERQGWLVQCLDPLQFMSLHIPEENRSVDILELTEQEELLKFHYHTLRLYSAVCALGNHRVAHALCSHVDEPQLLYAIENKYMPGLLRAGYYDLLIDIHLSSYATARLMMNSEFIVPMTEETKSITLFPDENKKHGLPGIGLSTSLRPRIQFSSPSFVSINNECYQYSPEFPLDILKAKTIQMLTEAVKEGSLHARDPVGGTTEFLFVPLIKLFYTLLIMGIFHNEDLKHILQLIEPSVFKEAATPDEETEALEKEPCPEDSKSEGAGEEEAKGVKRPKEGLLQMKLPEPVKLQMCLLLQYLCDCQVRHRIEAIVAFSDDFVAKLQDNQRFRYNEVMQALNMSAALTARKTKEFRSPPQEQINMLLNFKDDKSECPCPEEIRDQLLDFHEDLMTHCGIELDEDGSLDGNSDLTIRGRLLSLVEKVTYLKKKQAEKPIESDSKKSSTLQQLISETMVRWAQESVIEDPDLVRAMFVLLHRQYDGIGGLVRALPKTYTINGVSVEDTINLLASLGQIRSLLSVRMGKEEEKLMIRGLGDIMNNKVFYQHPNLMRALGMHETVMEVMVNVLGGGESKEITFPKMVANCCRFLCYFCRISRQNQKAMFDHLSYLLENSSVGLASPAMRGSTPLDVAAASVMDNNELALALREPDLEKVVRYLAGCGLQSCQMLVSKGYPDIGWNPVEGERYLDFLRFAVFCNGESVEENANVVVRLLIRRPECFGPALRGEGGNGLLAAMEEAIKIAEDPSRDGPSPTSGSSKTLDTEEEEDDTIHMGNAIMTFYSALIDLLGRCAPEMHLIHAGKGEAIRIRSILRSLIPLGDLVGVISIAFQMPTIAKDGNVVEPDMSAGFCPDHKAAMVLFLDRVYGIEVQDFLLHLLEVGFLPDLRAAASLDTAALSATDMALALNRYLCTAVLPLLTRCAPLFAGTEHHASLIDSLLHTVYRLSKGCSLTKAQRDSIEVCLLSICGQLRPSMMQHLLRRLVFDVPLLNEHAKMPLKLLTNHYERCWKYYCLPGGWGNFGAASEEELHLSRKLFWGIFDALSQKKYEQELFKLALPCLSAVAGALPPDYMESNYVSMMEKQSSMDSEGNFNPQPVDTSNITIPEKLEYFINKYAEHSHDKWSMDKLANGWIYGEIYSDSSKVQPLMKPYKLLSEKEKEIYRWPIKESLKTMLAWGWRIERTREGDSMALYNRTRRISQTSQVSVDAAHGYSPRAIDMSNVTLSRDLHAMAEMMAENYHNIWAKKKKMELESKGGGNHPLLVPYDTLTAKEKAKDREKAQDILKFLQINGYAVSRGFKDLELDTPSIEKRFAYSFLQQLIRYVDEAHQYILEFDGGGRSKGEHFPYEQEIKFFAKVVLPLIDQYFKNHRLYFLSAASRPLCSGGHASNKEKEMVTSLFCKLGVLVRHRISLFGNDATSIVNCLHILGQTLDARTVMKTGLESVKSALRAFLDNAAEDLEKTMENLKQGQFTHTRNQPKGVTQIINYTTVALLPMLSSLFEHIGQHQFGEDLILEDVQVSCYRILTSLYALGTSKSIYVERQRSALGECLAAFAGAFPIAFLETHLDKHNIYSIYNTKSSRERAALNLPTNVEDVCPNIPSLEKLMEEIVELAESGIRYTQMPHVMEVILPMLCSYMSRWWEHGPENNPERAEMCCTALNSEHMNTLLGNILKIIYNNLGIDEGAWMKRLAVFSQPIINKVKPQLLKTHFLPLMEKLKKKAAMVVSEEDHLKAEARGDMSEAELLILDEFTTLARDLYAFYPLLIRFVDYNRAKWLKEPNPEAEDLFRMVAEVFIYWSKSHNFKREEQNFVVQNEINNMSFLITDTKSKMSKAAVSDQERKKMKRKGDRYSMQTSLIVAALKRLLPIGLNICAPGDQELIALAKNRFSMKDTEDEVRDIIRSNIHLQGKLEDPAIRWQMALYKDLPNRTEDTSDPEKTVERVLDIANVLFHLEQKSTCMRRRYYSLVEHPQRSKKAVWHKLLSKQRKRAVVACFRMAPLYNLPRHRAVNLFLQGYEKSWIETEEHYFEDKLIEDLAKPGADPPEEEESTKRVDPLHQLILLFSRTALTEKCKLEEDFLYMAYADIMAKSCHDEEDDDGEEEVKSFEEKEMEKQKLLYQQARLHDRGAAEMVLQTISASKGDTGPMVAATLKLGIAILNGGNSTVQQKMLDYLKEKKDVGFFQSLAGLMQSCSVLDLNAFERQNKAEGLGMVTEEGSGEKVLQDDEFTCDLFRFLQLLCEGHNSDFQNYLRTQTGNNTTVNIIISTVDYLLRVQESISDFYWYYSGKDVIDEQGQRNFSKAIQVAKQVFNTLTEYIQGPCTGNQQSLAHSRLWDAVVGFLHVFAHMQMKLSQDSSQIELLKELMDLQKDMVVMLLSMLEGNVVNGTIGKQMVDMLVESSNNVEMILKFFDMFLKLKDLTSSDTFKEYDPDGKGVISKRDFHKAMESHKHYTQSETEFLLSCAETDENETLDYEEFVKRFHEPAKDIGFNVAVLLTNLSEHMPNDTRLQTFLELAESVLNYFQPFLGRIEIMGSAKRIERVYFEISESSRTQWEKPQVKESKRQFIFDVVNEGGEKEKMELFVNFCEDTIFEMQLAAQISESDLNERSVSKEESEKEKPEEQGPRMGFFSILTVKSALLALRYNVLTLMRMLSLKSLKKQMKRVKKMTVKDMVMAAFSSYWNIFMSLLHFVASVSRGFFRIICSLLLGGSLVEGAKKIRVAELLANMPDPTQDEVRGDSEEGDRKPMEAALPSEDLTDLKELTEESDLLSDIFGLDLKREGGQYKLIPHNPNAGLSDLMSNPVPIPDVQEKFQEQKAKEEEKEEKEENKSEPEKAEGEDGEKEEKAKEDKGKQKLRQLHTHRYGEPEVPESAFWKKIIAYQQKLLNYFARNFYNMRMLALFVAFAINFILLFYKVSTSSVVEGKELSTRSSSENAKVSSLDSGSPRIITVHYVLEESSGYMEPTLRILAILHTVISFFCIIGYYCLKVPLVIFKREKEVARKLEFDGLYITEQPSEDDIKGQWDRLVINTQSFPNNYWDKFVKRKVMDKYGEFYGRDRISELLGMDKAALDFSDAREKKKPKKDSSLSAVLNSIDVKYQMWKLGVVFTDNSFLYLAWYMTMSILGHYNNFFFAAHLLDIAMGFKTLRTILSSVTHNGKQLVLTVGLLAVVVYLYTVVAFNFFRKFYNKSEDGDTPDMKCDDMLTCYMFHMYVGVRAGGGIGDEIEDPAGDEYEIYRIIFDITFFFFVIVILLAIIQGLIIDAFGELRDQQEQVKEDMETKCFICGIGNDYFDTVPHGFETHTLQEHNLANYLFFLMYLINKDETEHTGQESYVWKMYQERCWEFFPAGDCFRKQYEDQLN

cardiac RyR2 [2] = molecular target: T1, cardiac RyR2; test: Induction of subconductance states; format: biochemical, dog
Outline: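 Dog ventricular SR microsomes fused into PE/PS/PC (5:4:1) bilayers. Solutions: cis HEPES 250 mM/Tris 118 mM, trans HEPES 250 mM/Ca(OH)2 53 mM, pH 7.4. Cytosolic Ca2+ buffered with BAPTA/dibromo-BAPTA; Ca2+/caffeine-activated channel; peptide added cis. Four-minute records were filtered at 500 Hz (Vm ≥0) or 400 Hz (Vm <0). P_substate = substate time/total time, scored frame-by-frame (100 ms frames, events >3 ms) or from Gaussian-fitted all-points histograms. Paired t-test.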

RyR2 (ryanodol-modified) = RyR2 (ryanodol-modified) (Canis lupus familiaris, UniProt A0A8I3MT21); format: biochemical, dog; details: for probability of ryanodol-induced modification: n=5 paired (Fig. 6)
RyR2 (ryanodol-modified), sequence (A0A8I3MT21 1-4967): as above

SR microsomes = details: ref [19], [26], [55]; cited from earlier work
RyRs = details: ryanodine locks channels open; ref [3], [45]; cited from earlier work
[3] = Shaker B 2 µM n=4, KIFMK 500 µM n=8
[4] = 500 µM KIFMK, frame by frame analysis
[5] = IpTxA plus ryanodol, +10 mV, 40 min
[6] = ryanodol, control before IpTxA (Fig. 7A, B)

T1 sequence (A0A8I3MT21 1-4967): as above

Compound: CC[C@H](C)[C@H](NC(=O)[C@H](CCCCN)NC(C)=O)C(=O)N[C@@H](Cc1ccccc1)C(=O)N[C@@H](CCSC)C(=O)N[C@@H](CCCCN)C(N)=O [KIFMK, acetyl-KIFMK-amide]
- duration of block events (cardiac RyR2 [1]; 0 mV): intermediate duration
- mean duration of block events (cardiac RyR2 [1]; 0 mV, Peptide A n=4, KIFMK n=6, mean ± SEM): 5.3 ± 0.3 ms
- d (fraction of the membrane potential acting at the site) (cardiac RyR2 [1]; Woodhull fit, z = 6 Peptide A, 7 Shaker B, 2 KIFMK): 1.2 ± 0.3
- action during IpTxA-induced substates versus full openings (RyR2 with IpTxA; 50 nM IpTxA, +10 mV, Peptide A 20 µM, Shaker B 40 µM, KIFMK 500 µM): able to block the IpTxA-modified channel; also recorded: the probability of blocking the channels was significantly lower during IpTxA-induced substates than during full openings
- apparent dissociation constant from RyR2 (1/dwell time) (RyR2 with IpTxA; during IpTxA substates, 50 nM IpTxA, +10 mV): 3.1 s⁻¹
- apparent dissociation constant from RyR2 (1/dwell time) (RyR2 with IpTxA; during full openings, 50 nM IpTxA, +10 mV): 166 s⁻¹
- action during IpTxA-ryanodine sub-substates (RyR2 with IpTxA; ryanodine-modified RyR2 with IpTxA, results not shown): only induced some block events
- predominant substate level, of the ryanodine-modified conductance (ryanodine-modified RyR2; KIFMK 500 µM): ~ 52%
- block dwell time (ryanodine-modified RyR2; KIFMK 500 µM, ryanodine-modified, n=6): 29.9 ± 10.5 ms
- increase of block dwell time with ryanodine (ryanodine-modified RyR2; KIFMK 500 µM, n=6): 316 ± 62%
- substate amplitude level 1, of full openings of ryanodine-modified channel (ryanodine-modified RyR2; [3]): 31 ± 1%
- substate amplitude level 2, of full openings of ryanodine-modified channel (ryanodine-modified RyR2; [3]): 51 ± 1%
- substate amplitude level 3, of full openings of ryanodine-modified channel (ryanodine-modified RyR2; [3]): 75 ± 1%
- decrease of probability of block on changing 0 mV to +20 mV (ryanodine-modified RyR2; in the presence of ryanodine): 83%
- decrease of probability of substates on changing 0 mV to +20 mV (ryanodine-modified RyR2; in the presence of ryanodine): 61%
- increase in frequency of substates (cardiac RyR2 [2]; 500 µM KIFMK vs before addition, n=5 paired observations): 37 ± 9 times
- substate level 1, of full conductance (cardiac RyR2 [2]; [4]): ~ 27.3 ± 0.3%
- substate level 2, of full conductance (cardiac RyR2 [2]; [4]): ~48.6 ± 0.7%
- substate level 3, of full conductance (cardiac RyR2 [2]; [4]): ~72.3 ± 0.5%
- frequency of substates (cardiac RyR2 [2]; 500 µM KIFMK, n=5 paired observations, control 0.9 ± 0.3): 22.1 ± 4.4 events/min
- substate amplitude level 1, in the absence of ryanodine (cardiac RyR2 [2]; KIFMK, n=8): 27 ± 1%
- substate amplitude level 3, in the absence of ryanodine (cardiac RyR2 [2]; KIFMK, n=8): 74 ± 2%
- substate level, ~30% of full RyR2 conductance (cardiac RyR2 [2]; discussion summary): ~ 30%
- substate level, ~50% of full RyR2 conductance (cardiac RyR2 [2]; discussion summary): ~50%
- substate level, ~70% of full RyR2 conductance (cardiac RyR2 [2]; discussion summary): ~70%

Compound: Cn1c(=O)c2c(ncn2C)n(C)c1=O [caffeine]
- Po with Ca2+ and caffeine (cardiac RyR2 [1]; most channels, Ca2+ 10 µM + caffeine 5 mM, before peptides): > 0.9

Compound: CC(C)[C@@]1(O)[C@@H](O)[C@@]2(O)[C@@]3(C)C[C@]4(O)O[C@@]5([C@H](O)[C@@H](C)CC[C@]35O)[C@@]2(O)[C@]14C [ryanodol]
- probability of R (ryanodol alone) after IpTxA (RyR2 (ryanodol-modified); 50 nM IpTxA): decreased dramatically
- probability of ryanodol-induced modification (RyR2 (ryanodol-modified); 20 µM ryanodol, 0 mV, before Peptide A): 0.58 ± 0.04
- probability of ryanodol-induced modification (RyR2 (ryanodol-modified); 20 µM ryanodol, 0 mV, with 5 µM Peptide A): 0.76 ± 0.05
- action on ryanodol-modified RyR2 or on ryanodol binding (RyR2 (ryanodol-modified); 20 µM ryanodol, 5 µM Peptide A, 0 mV): increased dwell times for ryanodol-modified states
- number of R substate events (RyR2 (ryanodol-modified); [5]): 98 events
- number of transitions R→Open (RyR2 (ryanodol-modified); [5]): 5 times
- number of transitions i→R+i (RyR2 (ryanodol-modified); [5]): 6 times
- decrease of probability of ryanodol modification from 0 to +20 mV (RyR2 (ryanodol-modified); n=6): 52 ± 11%
- relative rate of transition i→R+i (RyR2 (ryanodol-modified); ryanodol binding to IpTxA-modified channel, +10 mV): 14.6
- relative rate of transition Open→R (RyR2 (ryanodol-modified); ryanodol binding to open channel, +10 mV): 130
- relative rate of transition R+i→i (RyR2 (ryanodol-modified); ryanodol dissociation with IpTxA bound, +10 mV): 144
- preferred sequence of binding Open→R→R+i, share of cases (RyR2 (ryanodol-modified); ryanodol first, then IpTxA, +10 mV): 93%
- probability of full opening (RyR2 (ryanodol-modified); [6]): ~ 80%
- probability of ryanodol state (RyR2 (ryanodol-modified); [6]): ~ 20%
- total probability of ryanodol binding (R and R+i), increased (RyR2 (ryanodol-modified); with 50 nM IpTxA, all voltages tested but +30 mV): ~ 40%

Compound: TSAQKAKAEERKRRKMSRGL [Peptide A]
- [3H] ryanodine binding to SR microsomes (SR microsomes): enhances [^3H] ryanodine binding to SR microsomes

Compound: ryanodine
- slope conductance of modified state, of full openings (RyRs): ~ 40%
- effect of ryanodine on channel gating (ryanodine-modified RyR2; 2 µM ryanodine): channels are locked open; closures are brief and extremely rare

From article PMC2738596 (Biochimica et biophysica acta, 2008)
